From PubChem
Shown are actives, neighbours in structure and some others; about 4% of the full set was active somewhere.
Granule exo inh = LAMP-1 surface exposure blockers, TALL-104 cells – cell-based, flow cytometry, MLPCN library, primary screen; TALL-104 LAMP-1 surface exposure; cells stimulated with thapsigargin and PMA; AID 651702, 2012; hit rate 0.66% among 360,000; inhibition, % at 10 µM;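 active means inhibition above about 55%, limit read from the data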
UPR CHOP act = activators of apoptotic CHOP UPR arm, primary screen, cell-based, CHO-CHOP luciferase reporter, luminescence, uHTS; UPR activation; percent of tunicamycin response over DMSO baseline; activation, % at 10 µM; hit rate 0.34% among 330,000; AID 449763, 2010;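 active means at 10 µM dose, activation of 40% or more, normalized to positive control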;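 further: 100% = tunicamycin at 10 µg/mL and 0% = DMSO alone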
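System: CHO-CHOP luciferase reporter cell line; amount: 500 cells/well; buffer or medium: F12 medium containing 10% fetal bovine serum; incubation: 6 h compound exposure at 37 °C after overnight seeding; measured by: luciferase luminescence after 10 min with Steady-Glo reagent; evaluation: % reporter activation, DMSO baseline versus tunicamycin full activation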
ABHD5-PLIN5 inh = ABHD5-PLIN5 interaction inhibitors, primary screen, cell lysate, split luciferase complementation, luminescence. Perilipin-5 (Homo sapiens) + 1-acylglycerol-3-phosphate O-acyltransferase ABHD5 (Homo …. Split G. princeps luciferase complementation, 4 h. inhibition, % at 4 µM. hit rate 0.78% among 360,000;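 active means inhibition above the mean inhibition across every tested compound plus 3 SD, cut at about 22% in these data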;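 further: 0% = DMSO only wells and the 100% control is not disclosed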
Mdm2 MdmX PPI = inhibitors of human Mdm2-MdmX association, primary screen, cell-based, luminescence, split luciferase, SaOS-2, uHTS; SaOS-2 split-luciferase Mdm2/MdmX complementation; inhibition, % at 8 µM; hit rate 3% among 330,000; AID 485346, 2010;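 active means inhibition of at least 50% at 8 µM in the primary screen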
XBP1 UPR activ = activators of adaptive XBP1 UPR arm, primary screen, cell-based, CHO-XBP1 luciferase reporter, luminescence, uHTS; IRE1-XBP1 UPR activation; percent of tunicamycin response, DMSO as zero; activation, % at 20 µM; hit rate 0.33% among 330,000; AID 463104, 2010;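 active means versus positive control, 20 µM dose yields 30% or more activation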;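 further: 100% = tunicamycin at 10 µg/mL and 0% = DMSO only wells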
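Material – CHO cell line with stable XBP1 luciferase reporter · Buffer or medium – F12 plus 10% FBS · Compound – single point, 20 µM final compound, 1% DMSO · Schedule – 16-18 h cell attachment at 37 °C, then 6 h compound exposure · Signal – Steady-Glo luminescence read · Benchmarks – high control tunicamycin 10 µg/mL final, low control DMSO vehicle only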
ABHD5 PLIN5 conf = ABHD5-PLIN5 interaction inhibitors, confirmation, biochemical, luminescence; inhibition, % at 4 µM; hit rate 67% among 2,200; shares compounds with ABHD5-PLIN5 inh; in the data active means inhibition above about 23%;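 further: 0% = DMSO vehicle wells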
HNF4 counter = HNF4 dimerization inhibitors, counter-screen for ABHD5-PLIN5 interaction inhibitor project, biochemical, split-luciferase complementation, luminescence. AID 651674, 2012. shares compounds with ABHD5-PLIN5 inh. inhibition, % at 4 µM. hit rate 77% among 2,200;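 active means mean inhibition across replicate wells exceeding the computed hit threshold, cut at about 13% in these data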;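 further: light from luciferase halves that rejoin when HNF4 fusion proteins dimerize; 0% = DMSO only wells and the 100% control is not given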
Target sequence (P41235 whole entry, looked up, the tested form may be a part): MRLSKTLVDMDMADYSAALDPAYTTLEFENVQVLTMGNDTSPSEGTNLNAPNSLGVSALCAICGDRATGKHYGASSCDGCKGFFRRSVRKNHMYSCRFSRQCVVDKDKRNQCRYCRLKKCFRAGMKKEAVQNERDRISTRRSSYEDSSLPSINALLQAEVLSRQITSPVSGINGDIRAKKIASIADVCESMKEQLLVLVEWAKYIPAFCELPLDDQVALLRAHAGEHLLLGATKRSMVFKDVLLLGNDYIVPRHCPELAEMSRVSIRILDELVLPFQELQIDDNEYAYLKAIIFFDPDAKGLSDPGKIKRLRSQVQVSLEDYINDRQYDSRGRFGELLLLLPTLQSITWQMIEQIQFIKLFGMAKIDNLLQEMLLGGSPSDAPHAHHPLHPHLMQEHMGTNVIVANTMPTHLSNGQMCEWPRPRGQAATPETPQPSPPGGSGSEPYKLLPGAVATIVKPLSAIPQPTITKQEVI
* = called active by the depositor; / = no result given.

SMILES	Granule exo inh	UPR CHOP act	ABHD5-PLIN5 inh	Mdm2 MdmX PPI	XBP1 UPR activ	ABHD5 PLIN5 conf	HNF4 counter
CC(C)c1ccc(S(=O)(=O)N2CCN(C(=O)CN3C(=O)NC4(CCCCC4)C3=O)CC2)cc1	-1	3	4	39	1	/	/
CCOP(=O)(OCC)C(NC(=O)c1ccc(OC)cc1)c1ccccc1 (configuration not stated)	1	0	-2	1	-2	/	/
Cc1nn(CCC(=O)NCc2ccc(OC(C)C)cc2)c(=O)c2nn(-c3ccccc3)c(C)c12	11	0	-1	-9	-7	/	/
COc1ccc(Cl)cc1N/C(N)=N/c1nc(CSc2ccc(C)cc2)cc(=O)[nH]1	9	4	104*	4	2	3	5
CCOc1ccc(N(C)S(=O)(=O)c2cc(-c3cc(C)no3)ccc2C(C)C)cc1	0	0	-1	27	2	/	/
O=C(c1ccccc1Br)N1CCN(c2ncccn2)CC1	-1	0	0	8	-2	/	/
Cc1ccc(S(=O)(=O)N2CCN(C(=O)c3cc4c(s3)CCC(C)C4)CC2)cc1 (configuration not stated)	3	20	-13	47	0	/	/
C=CC[C@H](CC(=O)N[C@H](CO)Cc1ccccc1)C(=O)N[C@H](COC(=O)[C@@H](CC=C)Cc1ccc(F)cc1)Cc1c[nH]c2ccccc12	-9	/	2	/	/	/	/
O=C(CSc1nnc(CNC(=O)c2ccccc2F)o1)NCc1ccco1	-8	-3	6	8	-7	/	/
O=C(OCC(=O)N1N=C(c2ccc(Cl)cc2)CC1c1ccco1)c1cncc(Br)c1 (configuration not stated)	3	2	35*	-10	-1	76*	89*
CCNC(=O)COC(=O)c1cc(C)n(-c2ccccc2)c1C	-2	1	5	-5	4	/	/
CC(O)CNCc1ccc(Cl)cc1Cl (configuration not stated)	-5	-1	0	31	0	/	/
Cc1ccc(CNC(=O)CC(C)S(=O)(=O)c2ccc3c(c2)NC(=O)CS3)o1 (configuration not stated)	2	0	38*	21	-3	12	22*
CCOc1ccc(N=C(NC#N)SC)cc1	0	-1	-4	33	-2	/	/
CCOc1ccc(C(=O)CC(Sc2ccc(C)cc2)C(=O)O)cc1 (configuration not stated)	-2	1	60*	4	2	17	69*
CSCCC(NC(=O)c1ccco1)C(=O)NNC(=O)c1n[nH]c(=O)c2ccccc12 (configuration not stated)	4	1	66*	-3	0	4	4
Cc1cccc(C)c1NC(=O)C(C1CC1)n1c(=O)c(-c2ccco2)nc2ccccc21 (configuration not stated)	-4	/	61*	/	/	43*	25*
COc1ccc(CCN(C)C(=O)COc2ccc(N(C)S(=O)(=O)c3ccc(C)cc3)cc2)cc1OC	-2	3	-2	13	-1	/	/
CC1(C)Cc2ccccc2-c2nnc(-c3ccc4ccccc4n3)n21	-4	-1	7	6	2	/	/
COc1ccc(CCNC(=O)CN(c2cccc([N+](=O)[O-])c2)S(C)(=O)=O)cc1OC	0	-3	82*	11	-4	7	5
O=C(Nc1nc(=O)c2ccccc2s1)c1ccccc1	10	3	11	-112	1	/	/
O=C(Cc1ccccc1)Nc1cccc(N2C(=O)C=CC2=O)c1	33	/	29*	/	/	47*	107*
O=C(/C=C/c1ccco1)c1cccc([N+](=O)[O-])c1	6	/	29*	/	/	46*	30*
CCCCCCCCN1[C@@H](CC(=O)O)c2cc(C(F)(F)F)ccc2S1(=O)=O	1	3	30*	8	4	33*	16*
O=C(CC1C(=O)NCCN1Cc1ccoc1)NCCc1ccc(Cl)cc1 (configuration not stated)	-2	0	38*	-2	-3	20	16*
O=C(Cn1nc(CNc2ccc(Cl)cc2)[n+]2c1CCCCC2)c1ccccc1	-2	0	25*	-27	1	13	4
CCCCCNC(=O)C(c1ccc(C#N)cc1)n1c(=O)c(-c2ccco2)nc2ccccc21 (configuration not stated)	-5	/	75*	/	/	44*	10
